ChEMBL document CHEMBL1143558, “Discovery of a novel series of peroxisome proliferator-activated receptor alpha/gamma dual agonists for the treatment of type 2 diabetes and dyslipidemia” (J Med Chem, 2005)

Key:
[1] = molecular target: T1, Peroxisome proliferator-activated receptor alpha (Homo sapiens, UniProt Q07869); test: Effective concentration against human Peroxisome proliferator activated receptor alpha in Gal4 transactivation assay; Not active at 3 uM
T1 sequence (Q07869 whole entry): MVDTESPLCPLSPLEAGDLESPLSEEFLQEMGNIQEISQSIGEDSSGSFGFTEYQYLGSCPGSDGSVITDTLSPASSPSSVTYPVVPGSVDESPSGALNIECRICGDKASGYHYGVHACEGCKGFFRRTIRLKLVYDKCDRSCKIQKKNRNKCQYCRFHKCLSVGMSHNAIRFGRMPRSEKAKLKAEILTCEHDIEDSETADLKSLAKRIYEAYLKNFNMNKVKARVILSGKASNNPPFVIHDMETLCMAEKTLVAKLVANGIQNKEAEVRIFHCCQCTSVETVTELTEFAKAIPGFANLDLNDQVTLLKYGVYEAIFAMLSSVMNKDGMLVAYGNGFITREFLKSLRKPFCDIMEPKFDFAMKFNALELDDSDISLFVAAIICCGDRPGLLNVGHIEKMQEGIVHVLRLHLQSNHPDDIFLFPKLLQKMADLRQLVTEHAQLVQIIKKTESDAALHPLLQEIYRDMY
Method in brief: (§1)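 Chimeric GAL4-hPPARα or GAL4-hPPARγ transactivation assay in transiently transfected COS-1 cells. Compounds were titrated up to 3 µM, the highest concentration tested. […] "Not active" means no activity at 3 µM.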

[2] = molecular target: T2, Peroxisome proliferator-activated receptor gamma (Homo sapiens, UniProt P37231); test: Inhibition of human Peroxisome proliferator activated receptor gamma binding
T2 sequence (P37231 whole entry): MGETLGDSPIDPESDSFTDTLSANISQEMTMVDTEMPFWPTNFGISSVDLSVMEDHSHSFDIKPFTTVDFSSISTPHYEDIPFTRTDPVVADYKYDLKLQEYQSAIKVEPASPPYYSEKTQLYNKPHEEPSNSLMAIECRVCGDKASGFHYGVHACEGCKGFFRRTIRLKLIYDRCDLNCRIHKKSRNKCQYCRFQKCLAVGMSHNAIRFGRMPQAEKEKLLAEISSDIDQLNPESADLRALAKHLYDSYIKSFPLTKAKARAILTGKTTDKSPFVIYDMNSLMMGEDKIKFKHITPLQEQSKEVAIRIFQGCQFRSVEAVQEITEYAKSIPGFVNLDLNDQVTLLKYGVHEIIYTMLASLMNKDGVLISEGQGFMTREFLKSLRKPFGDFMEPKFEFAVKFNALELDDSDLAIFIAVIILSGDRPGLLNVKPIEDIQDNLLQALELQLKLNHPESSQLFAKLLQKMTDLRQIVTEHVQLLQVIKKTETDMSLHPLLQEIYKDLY

[3] = molecular target: T1, Peroxisome proliferator-activated receptor alpha; test: Inhibition of human Peroxisome proliferator activated receptor alpha binding
[4] = molecular target: T2, Peroxisome proliferator-activated receptor gamma; test: Effective concentration against human Peroxisome proliferator activated receptor gamma in Gal4 transactivation assay; Not active at 3 uM; method in brief: as §1
[5] = molecular target: T1, Peroxisome proliferator-activated receptor alpha; test: Effective concentration against human Peroxisome proliferator activated receptor alpha in Gal4 transactivation assay
[6] = molecular target: T2, Peroxisome proliferator-activated receptor gamma; test: Maximal effect against human Peroxisome proliferator activated receptor gamma in Gal4 transactivation assay
Method in brief: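 Chimeric GAL4-hPPARγ transactivation assay in transiently transfected COS-1 cells. The response is given as percent at 3 µM, the mean of n = 3.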

[7] = molecular target: T2, Peroxisome proliferator-activated receptor gamma; test: Effective concentration against human Peroxisome proliferator activated receptor gamma in Gal4 transactivation assay
[8] = molecular target: T3, Peroxisome proliferator-activated receptor alpha (Canis lupus familiaris, UniProt Q95N78); test: Agonist activity against dog Peroxisome proliferator activated receptor alpha; type: functional
T3 sequence (Q95N78 whole entry): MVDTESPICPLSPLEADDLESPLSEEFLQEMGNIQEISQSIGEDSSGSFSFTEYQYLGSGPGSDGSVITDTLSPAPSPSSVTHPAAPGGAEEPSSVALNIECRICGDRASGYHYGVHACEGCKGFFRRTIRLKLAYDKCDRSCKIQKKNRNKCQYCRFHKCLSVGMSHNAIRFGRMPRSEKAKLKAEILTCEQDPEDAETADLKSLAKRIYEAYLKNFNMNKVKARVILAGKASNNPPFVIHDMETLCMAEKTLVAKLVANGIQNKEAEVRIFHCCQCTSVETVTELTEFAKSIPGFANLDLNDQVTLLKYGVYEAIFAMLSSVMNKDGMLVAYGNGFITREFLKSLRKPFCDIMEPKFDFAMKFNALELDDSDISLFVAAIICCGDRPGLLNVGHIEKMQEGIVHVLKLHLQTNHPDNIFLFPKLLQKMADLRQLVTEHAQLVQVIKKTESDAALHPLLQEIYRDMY
Method in brief: (§2)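 Chimeric GAL4 fusions carrying the PPARα receptor from dog, hamster or mouse, constructed like the human transactivation assay. Run in transiently transfected COS-1 cells, with agonist activity read as EC50.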

[9] = molecular target: T4, Peroxisome proliferator-activated receptor alpha (Mus musculus, UniProt P23204); test: Agonist activity against mouse Peroxisome proliferator activated receptor alpha; type: functional; method in brief: as §2
T4 sequence (P23204 whole entry): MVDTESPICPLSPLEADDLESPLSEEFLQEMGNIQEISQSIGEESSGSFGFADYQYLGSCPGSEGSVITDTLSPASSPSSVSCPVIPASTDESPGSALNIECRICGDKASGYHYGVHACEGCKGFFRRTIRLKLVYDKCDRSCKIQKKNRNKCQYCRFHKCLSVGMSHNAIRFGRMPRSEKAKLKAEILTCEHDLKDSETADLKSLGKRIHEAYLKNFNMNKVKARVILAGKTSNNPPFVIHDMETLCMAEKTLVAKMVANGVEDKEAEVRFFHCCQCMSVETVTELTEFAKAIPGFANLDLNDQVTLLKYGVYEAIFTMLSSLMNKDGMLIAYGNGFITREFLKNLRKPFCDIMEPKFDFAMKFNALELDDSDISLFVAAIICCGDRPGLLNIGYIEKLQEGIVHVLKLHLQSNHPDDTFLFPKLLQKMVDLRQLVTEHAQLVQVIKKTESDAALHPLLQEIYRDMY

CCCc1cc2c(C(F)(F)F)noc2c(CCC)c1OCC(C)(C)C(=O)O
EC50 [1]: Not Active | IC50 [2]: > 15 µM | IC50 [3]: > 50 µM | EC50 [4]: Not Active

CCCc1cc2c(C(F)(F)F)noc2c(CCC)c1OC(C)C(=O)O (configuration not stated)
EC50 [5]: 0.62 µM | IC50 [2]: > 10 µM | IC50 [3]: 1.03 µM | Emax [6]: 21%

CCCc1cc(C(=O)CC)cc(CCC)c1OC(C)(C)C(=O)O
EC50 [5]: 0.01 µM | IC50 [2]: 1.22 µM | IC50 [3]: 0.48 µM | EC50 [7]: 1.3 µM

CCCc1cc2c(OC)noc2c(CCC)c1OC(C)(C)C(=O)O
EC50 [5]: 0.06 µM | IC50 [2]: 1.62 µM | IC50 [3]: 1.51 µM | EC50 [7]: 1.1 µM

CCCc1cc2c(C(F)(F)F)noc2c(CCC)c1OC(C)(C)C(=O)O
EC50 [5]: 0.3 µM | EC50 [8]: 0.55 µM | EC50 [9]: 0.18 µM | IC50 [2]: 1.58 µM | IC50 [3]: 0.23 µM | Emax [6]: 25%

CCCc1c(OC(C)(C)C(=O)O)ccc2c(C(F)(F)F)noc12
EC50 [1]: Not Active | IC50 [2]: > 10 µM | IC50 [3]: > 10 µM | EC50 [4]: Not Active

CCCc1cc2c(C(F)(F)F)noc2c(CCC)c1OC(C)(CC)C(=O)O (configuration not stated)
EC50 [5]: 0.75 µM | IC50 [2]: > 15 µM | IC50 [3]: 0.1 µM | Emax [6]: 26%

CC(C)(Oc1ccc(C(=O)c2ccc(Cl)cc2)cc1)C(=O)O [FENOFIBRIC ACID]
EC50 [5]: 15 µM | IC50 [3]: 35 µM
